Assays:
Assay type in all cases: functional
Rattus norvegicus [1] = assay: Antiinflammatory activity in carrageenan-induced Wistar rat paw edema model assessed as paw volume at 100 mg/kg, po administered 30 mins prior to carrageenan challenge measured at 2 hrs by plethysmographic analysis (reference value: 1.07 +/- 0.08 ml)
Mus musculus [2] = assay: Analgesic activity in Swiss albino mouse assessed as inhibition of acetic acid-induced writhing at 50 mg/kg, po administered 30 mins followed by acetic acid challenge measured for 20 mins relative to control
How it was run: (§1)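 Mice were fasted 18 h with water ad libitum and split into 6 groups. Test agents were dosed orally at 50 mg/kg, with diclofenac 50 mg/kg as standard. After 30 min, 1.0% v/v acetic acid was given ip at 1 mL/100 g. Writhes were counted over 20 min. % inhibition = (mean control writhes − mean test writhes)/mean control writhes × 100. Results are mean ± S.E.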

Rattus norvegicus [3] = assay: Antiinflammatory activity in carrageenan-induced Wistar rat paw edema model assessed as paw volume at 100 mg/kg, po administered 30 mins prior to carrageenan challenge measured at 4 hrs by plethysmographic analysis (reference value: 1.2 +/- 0.05 ml)
Rattus norvegicus [4] = assay: Antiinflammatory activity in carrageenan-induced Wistar rat paw edema model assessed as paw volume at 100 mg/kg, po administered 30 mins prior to carrageenan challenge measured at 6 hrs by plethysmographic analysis (reference value: 0.96 +/- 0.03 ml)
Rattus norvegicus [5] = assay: Antiinflammatory activity in carrageenan-induced Wistar rat paw edema model assessed as paw volume at 100 mg/kg, po administered 30 mins prior to carrageenan challenge measured at 1 hr by plethysmographic analysis (reference value: 0.90 +/- 0.05 ml)
Mus musculus [6] = assay: Analgesic activity in Swiss albino mouse assessed as inhibition of acetic acid-induced writhing at 50 mg/kg administered 30 mins followed by acetic acid challenge measured for 20 mins relative to control; how it was run: as §1

For `Cc1noc(/C=C/c2ccccc2)c1N1CC2=C(C(=O)c3ccccc3C2=O)C12C(=O)Nc1ccccc12` (stereo unspecified), the Activity (Rattus norvegicus [1]) was 0.84 mL, the inhibition in vivo at 50 mg/kg (Mus musculus [2]) was 22.4% and the Activity (Rattus norvegicus [3]) was 0.75 mL. For the same molecule, the Activity (Rattus norvegicus [4]) was 0.6 mL and the Activity (Rattus norvegicus [5]) was 0.75 mL.

For `Cc1ccc(/C=C/c2onc(C)c2N2CC3=C(C(=O)c4ccccc4C3=O)C23C(=O)Nc2ccccc23)cc1` (stereo unspecified), the Activity (Rattus norvegicus [1]) was 0.8 mL, the inhibition in vivo at 50 mg/kg (Mus musculus [2]) was 26.3% and the Activity (Rattus norvegicus [3]) was 0.69 mL. For the same molecule, the Activity (Rattus norvegicus [4]) was 0.54 mL and the Activity (Rattus norvegicus [5]) was 0.7 mL.

Work on `COc1ccc(/C=C/c2onc(C)c2N2CC3=C(C(=O)c4ccccc4C3=O)C23C(=O)Nc2ccccc23)cc1` (stereo unspecified) yielded an Activity (Rattus norvegicus [1]) of 0.91 mL, an inhibition in vivo at 50 mg/kg (Mus musculus [2]) of 19.6% and an Activity (Rattus norvegicus [3]) of 0.65 mL. It also gave an Activity (Rattus norvegicus [4]) of 0.6 mL and an Activity (Rattus norvegicus [5]) of 0.8 mL.

With `Cc1noc(/C=C/c2ccc(Cl)cc2)c1N1CC2=C(C(=O)c3ccccc3C2=O)C12C(=O)Nc1ccccc12` (stereo unspecified) the Activity (Rattus norvegicus [1]) was 0.69 mL, the inhibition in vivo at 50 mg/kg (Mus musculus [2]) was 50.4% and the Activity (Rattus norvegicus [3]) was 0.65 mL. It also gave an Activity (Rattus norvegicus [4]) of 0.41 mL and an Activity (Rattus norvegicus [5]) of 0.54 mL.

`Cc1noc(/C=C/c2ccc(Cl)cc2Cl)c1N1CC2=C(C(=O)c3ccccc3C2=O)C12C(=O)Nc1ccccc12` (stereo unspecified) gave an Activity (Rattus norvegicus [1]) of 0.71 mL, an inhibition in vivo at 50 mg/kg (Mus musculus [2]) of 44.8% and an Activity (Rattus norvegicus [3]) of 0.54 mL. The Activity (Rattus norvegicus [4]) was 0.32 mL and the Activity (Rattus norvegicus [5]) was 0.57 mL.

`Cc1noc(/C=C/c2c(Cl)cccc2Cl)c1N1CC2=C(C(=O)c3ccccc3C2=O)C12C(=O)Nc1ccccc12` (stereo unspecified) showed an Activity (Rattus norvegicus [1]) of 0.7 mL, an inhibition in vivo at 50 mg/kg (Mus musculus [2]) of 48.3% and an Activity (Rattus norvegicus [3]) of 0.67 mL. It also gave an Activity (Rattus norvegicus [4]) of 0.4 mL and an Activity (Rattus norvegicus [5]) of 0.54 mL.

With `Cc1noc(/C=C/c2ccccc2O)c1N1CC2=C(C(=O)c3ccccc3C2=O)C12C(=O)Nc1ccccc12` (stereo unspecified) the Activity (Rattus norvegicus [1]) was 0.81 mL, the inhibition in vivo at 50 mg/kg (Mus musculus [2]) was 20.4% and the Activity (Rattus norvegicus [3]) was 0.8 mL. For the same molecule, the Activity (Rattus norvegicus [4]) was 0.52 mL and the Activity (Rattus norvegicus [5]) was 0.78 mL.

`Cc1noc(/C=C/c2ccccc2)c1N1CC2=C(C(=O)c3ccccc3C2=O)C12C(=O)Nc1ccc(Cl)cc12` (stereo unspecified) was tested, and the Activity (Rattus norvegicus [1]) was 0.83 mL, the inhibition in vivo at 50 mg/kg (Mus musculus [2]) was 16.5% and the Activity (Rattus norvegicus [3]) was 0.82 mL. The Activity (Rattus norvegicus [4]) was 0.63 mL and the Activity (Rattus norvegicus [5]) was 0.82 mL.

Molecule `COc1ccc2c(c1)C1(C(=O)N2)C2=C(CN1c1c(C)noc1/C=C/c1ccccc1)C(=O)c1ccccc1C2=O` (stereo unspecified) has an Activity (Rattus norvegicus [1]) of 0.91 mL, an inhibition in vivo at 50 mg/kg (Mus musculus [2]) of 18.4% and an Activity (Rattus norvegicus [3]) of 0.81 mL. For the same molecule, the Activity (Rattus norvegicus [4]) was 0.6 mL and the Activity (Rattus norvegicus [5]) was 0.73 mL.

`Cc1ccc2c(c1)C1(C(=O)N2)C2=C(CN1c1c(C)noc1/C=C/c1ccccc1)C(=O)c1ccccc1C2=O` (stereo unspecified) gave an Activity (Rattus norvegicus [1]) of 0.89 mL, an inhibition in vivo at 50 mg/kg (Mus musculus [2]) of 19.5% and an Activity (Rattus norvegicus [3]) of 0.83 mL. The Activity (Rattus norvegicus [4]) was 0.55 mL and the Activity (Rattus norvegicus [5]) was 0.77 mL.

In the case of `O=C(O)Cc1ccccc1Nc1c(Cl)cccc1Cl` [DICLOFENAC], the inhibition in vivo at 50 mg/kg (Mus musculus [6]) is reported as 53.6%.

Source: ChEMBL document CHEMBL2396518, “A facile synthesis, anti-inflammatory and analgesic activity of isoxazolyl-2,3-dihydrospiro[benzo[f]isoindole-1,3'-indoline]-2',4,9-triones” (2013)
